Data set [1] has as its system Nucleic Acid. The experiment in a line: Binding affinity to human telomeric AGGG(TTAGGG)3 quadruplex assessed as fluorescence quenching at 10 uM after 3 mins by fluorescence titration method. It counts as nucleic-acid assay. In a few lines: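 Ligand held at 10 µM (final 2% DMSO) in K-phosphate/70 mM KCl buffer, pH 7.0, 25 °C, titrated with 100–160 µM annealed quadruplex in 5–10 µL additions, ≥3 min equilibration each. Emission recorded 400–600 nm. Fraction free ligand from the change in emission maximum, plotted against quadruplex concentration and fitted for Kb and n; ≥3 experiments.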

The test system of data set [2] is Nucleic Acid. The experiment in a line: Binding affinity to human telomeric AGGG(TTAGGG)3 quadruplex in first binding event at 480 to 640 uM every 300 to 400 secs at pH 7 by isothermal titration calorimetry analysis. It counts as nucleic-acid assay. The method, boiled down: (§1)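 Isothermal titration calorimetry at 25 °C, pH 7.0 (20 mM K phosphate, 70 mM KCl, 0.1 mM EDTA). Quadruplex annealed 90 °C for 5 min, slow-cooled, held 24 h at 4 °C, used at 30–40 µM. Ligand 480–640 µM, 5–10 µL injections every 300/400 s, 25–50 injections. First injection discarded; dilution heat subtracted; multiple-sites fit gives Kb for each sequential event.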

In data set [3] the test system is Nucleic Acid. Put plainly: Binding affinity to human telomeric AGGG(TTAGGG)3 quadruplex in second binding event at 480 to 640 uM every 300 to 400 secs at pH 7 by isothermal titration calorimetry method. It counts as nucleic-acid assay. The method, boiled down:
as §1
(ITC needs no label: the signal is the heat of the interaction.)

For data set [4], the target named is DNA polymerase I, thermostable (Thermus aquaticus) (UniProt P19821). Put plainly: Inhibition of Thermus aquaticus taq polymerase at 0.1 to 50 uM after 72 hrs by ELISA based TRAP assay. The method, boiled down: (§2)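 A549 cells exposed to compound at several concentrations for 72 h. Extracts (1–3 × 10^5 cell equivalents) run in a TRAP PCR-ELISA: P1-TS extension 20 min at 25 °C, then 30 PCR cycles, with an internal standard. Telomerase activity comes from elongation products; Taq activity from internal-standard amplification. Heat-inactivated extract serves as negative control. Triplicates, mean ± SEM, paired t-test.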
DNA polymerase I, thermostable (Thermus aquaticus), sequence (P19821 whole entry): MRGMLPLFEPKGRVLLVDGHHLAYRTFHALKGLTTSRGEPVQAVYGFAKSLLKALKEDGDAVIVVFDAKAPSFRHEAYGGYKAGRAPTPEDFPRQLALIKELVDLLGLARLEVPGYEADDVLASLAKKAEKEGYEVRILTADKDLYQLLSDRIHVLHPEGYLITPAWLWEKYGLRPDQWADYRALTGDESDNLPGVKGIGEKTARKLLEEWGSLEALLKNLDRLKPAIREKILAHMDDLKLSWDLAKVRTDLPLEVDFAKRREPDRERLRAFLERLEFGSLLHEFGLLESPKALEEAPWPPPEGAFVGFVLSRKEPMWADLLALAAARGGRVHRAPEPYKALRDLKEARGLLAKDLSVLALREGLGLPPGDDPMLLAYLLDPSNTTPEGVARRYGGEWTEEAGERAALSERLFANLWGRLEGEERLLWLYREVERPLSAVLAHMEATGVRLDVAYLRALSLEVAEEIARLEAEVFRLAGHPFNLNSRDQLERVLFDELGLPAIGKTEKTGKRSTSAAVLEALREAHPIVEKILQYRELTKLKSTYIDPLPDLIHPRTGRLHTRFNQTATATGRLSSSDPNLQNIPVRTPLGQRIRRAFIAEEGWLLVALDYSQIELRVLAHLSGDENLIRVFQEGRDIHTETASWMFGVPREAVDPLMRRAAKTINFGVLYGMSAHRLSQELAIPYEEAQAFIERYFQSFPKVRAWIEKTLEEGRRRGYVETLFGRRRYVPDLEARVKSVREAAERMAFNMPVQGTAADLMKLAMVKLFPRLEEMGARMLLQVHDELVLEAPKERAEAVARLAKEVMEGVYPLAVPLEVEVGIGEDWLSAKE
(In general: ELISA stands for enzyme-linked immunosorbent assay.)

Data set [5] addresses Telomerase reverse transcriptase (Homo sapiens) (UniProt O14746). Put plainly: Inhibition of telomerase in human A549 cells at 5 uM after 72 hrs by ELISA based TRAP assay. It counts as cell-based. In a few lines:
as §2

For data set [6], the system named is Nucleic Acid. The experiment in a line: Binding affinity to human telomeric AGGG(TTAGGG)3 quadruplex after 4 secs by circular dichroism spectroscopy analysis. It is filed as nucleic-acid assay. (Circular dichroism is the unequal absorption of left and right circularly polarised light.)
The subject of data set [7] is Nucleic Acid. Put plainly: Binding affinity to duplex DNA d(CGCGAATTCGCG)2 duplex at pH 7 by isothermal titration calorimetry method. It counts as nucleic-acid assay. In a few lines:
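ITC at 298 K. Ligand dissolved in the DNA buffer (20 mM potassium phosphate, 70 mM KCl, 0.1 mM EDTA, pH 7.0). 480–640 µM ligand injected in 5–10 µL aliquots into 30–40 µM annealed duplex every 300 or 400 s, 25–50 injections, stirring 150 rpm. Heats corrected for ligand dilution; isotherms fitted for Kb, ΔH and n.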

Data set [8] relates to Nucleic Acid. The experiment in a line: Binding affinity to satellite DNA by UV titration method method. It is filed as nucleic-acid assay.
Data set [9] has as its system M14. The experiment in a line: Cytotoxicity against human M14 cells after 5 days by MTT assay. It counts as functional, cell-based. The following applies: for pIC50: M14, 120 h. In a few lines:
(§3)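 Cells kept in RPMI-1640 with 10% FCS, 2 mM glutamine and gentamycin, 37 °C, 5% CO2. Seeded at 1000–3000/well, attached 24 h, then given 0.1–100 µM drug for 5 days; 0.2% DMSO controls. MTT added for 4 h, formazan dissolved in acidified isopropanol, A570 read. Eight replicates per point. IC50 read graphically from growth curves; mean ± SD of three experiments.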

In data set [10] the test system is Nucleic Acid. Put plainly: Binding affinity to human telomeric AGGG(TTAGGG)3 quadruplex assessed as melting temperature at 1:1 compound to DNA ratio at pH 7 by UV-visible spectrophotometer analysis. It counts as nucleic-acid assay. The method, boiled down:
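UV melting of 25 µM annealed quadruplex alone or with ligand at 1:1 or 2:1 ligand/DNA, pH 7.0 K-phosphate/KCl buffer. Absorbance at 295 nm, 20–85 °C, heating at 0.5 °C/min, 1 mm path. Tm taken as mean ± SD of at least three runs.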

Data set [11] deals with NIH3T3. Put plainly: Cytotoxicity against mouse NIH/3T3 cells assessed as growth inhibition at 0.1 to 100 uM after 5 days by MTT assay. It is filed as cell-based. To be noted: nih3t3, 120 h. In a few lines: (§4)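 Mouse embryo fibroblasts grown with bovine calf serum in place of fetal serum. Plated at 1000–3000/well, attached 24 h, then exposed to 0.1–100 µM drug at 37 °C for 5 days alongside 0.2% DMSO controls. MTT for 4 h, acidified isopropanol, A570 read. Eight replicates per point; IC50 taken graphically, mean ± SD of three experiments.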

Data set [12] concerns the target Telomerase reverse transcriptase (Homo sapiens) (UniProt O14746). The experiment in a line: Inhibition of telomerase in human A549 cells after 72 hrs by ELISA based TRAP assay. It counts as cell-based. The method, boiled down: as §2
Data set [13] concerns A549. The experiment in a line: Cytotoxicity against human A549 cells after 5 days by MTT assay. To be noted: for pIC50: A549, 120 h. It is filed as functional, cell-based. The method, boiled down: as §3
Data set [14] concerns NIH3T3. The experiment in a line: Cytotoxicity against mouse NIH/3T3 cells after 5 days by MTT assay. It is filed as cell-based. To be noted: NIH3T3, 120 h. In a few lines:
as §4

For data set [15], the target named is DNA polymerase I, thermostable (Thermus aquaticus) (UniProt P19821). Put plainly: Inhibition of Thermus aquaticus taq polymerase at 10 to 100 uM after 72 hrs by ELISA based TRAP assay. In a few lines: as §2
Data set [16] deals with Telomerase reverse transcriptase (Homo sapiens) (UniProt O14746). Put plainly: Inhibition of telomerase in human A549 cells at 0.05 to 100 uM after 72 hrs by ELISA based TRAP assay. It is filed as cell-based. The method, boiled down:
as §2

Data set [17] concerns the target DNA polymerase I, thermostable (Thermus aquaticus) (UniProt P19821). The experiment in a line: Inhibition of Thermus aquaticus taq polymerase at 0.5 to 100 uM after 72 hrs by ELISA based TRAP assay. In a few lines: as §2

pIC50: −log10 of the molar value. Calls of active or inactive are those of the source. The rule behind the calls is not given here.

This is an account of results in ChEMBL document CHEMBL1921743, “Design, synthesis, biophysical and biological studies of trisubstituted naphthalimides as G-quadruplex ligands” (Bioorg Med Chem, 2011).

Telomerase reverse transcriptase (Homo sapiens), sequence (O14746 whole entry): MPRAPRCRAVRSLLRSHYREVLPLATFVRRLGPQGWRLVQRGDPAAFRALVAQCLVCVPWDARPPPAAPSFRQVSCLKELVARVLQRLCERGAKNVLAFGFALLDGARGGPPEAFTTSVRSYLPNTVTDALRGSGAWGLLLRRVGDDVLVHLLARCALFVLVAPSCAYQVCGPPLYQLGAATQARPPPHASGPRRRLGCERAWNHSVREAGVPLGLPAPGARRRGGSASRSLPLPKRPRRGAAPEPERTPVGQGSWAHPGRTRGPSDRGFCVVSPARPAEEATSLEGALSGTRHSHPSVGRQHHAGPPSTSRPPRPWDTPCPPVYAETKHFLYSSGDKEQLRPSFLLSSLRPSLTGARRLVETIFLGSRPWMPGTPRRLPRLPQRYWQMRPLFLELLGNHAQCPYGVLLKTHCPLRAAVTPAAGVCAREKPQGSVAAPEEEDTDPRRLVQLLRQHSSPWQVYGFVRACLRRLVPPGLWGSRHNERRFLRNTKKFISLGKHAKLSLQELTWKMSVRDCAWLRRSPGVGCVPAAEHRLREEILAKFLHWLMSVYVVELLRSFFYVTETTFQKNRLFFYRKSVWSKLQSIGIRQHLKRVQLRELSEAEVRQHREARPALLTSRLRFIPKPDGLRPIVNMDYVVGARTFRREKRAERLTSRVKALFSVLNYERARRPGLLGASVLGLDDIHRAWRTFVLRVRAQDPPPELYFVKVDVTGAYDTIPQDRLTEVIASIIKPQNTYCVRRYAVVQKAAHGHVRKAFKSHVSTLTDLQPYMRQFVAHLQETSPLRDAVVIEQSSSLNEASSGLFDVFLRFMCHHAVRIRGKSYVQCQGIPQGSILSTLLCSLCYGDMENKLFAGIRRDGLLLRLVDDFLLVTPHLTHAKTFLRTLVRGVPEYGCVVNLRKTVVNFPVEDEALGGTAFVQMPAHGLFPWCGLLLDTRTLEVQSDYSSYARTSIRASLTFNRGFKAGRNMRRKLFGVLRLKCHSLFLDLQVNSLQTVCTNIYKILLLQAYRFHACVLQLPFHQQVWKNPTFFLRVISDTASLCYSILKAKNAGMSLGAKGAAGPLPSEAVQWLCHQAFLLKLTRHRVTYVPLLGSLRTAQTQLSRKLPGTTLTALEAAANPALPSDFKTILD

Regarding `CN(C)CCN1C(=O)c2cc(NC(=O)CCN3CCCC3)cc3cc(NC(=O)CCN4CCCC4)cc(c23)C1=O`, the Kb in data set [1] is 6 ×10⁵ /M.

As to `O=C(CCN1CCCC1)Nc1cc2c3c(cc(NC(=O)CCN4CCCC4)cc3c1)C(=O)N(CCN1CCCC1)C2=O`, in data set [1], the Kb worked out at 12 ×10⁵ /M.

Consider `O=C(CCN1CCCC1)Nc1cc2c3c(cc(NC(=O)CCN4CCCC4)cc3c1)C(=O)N(CCN1CCCCC1)C2=O`, for which, in data set [1], the Kb stood at 9 ×10⁵ /M.

In the case of `O=C(CCN1CCCC1)Nc1cc2c3c(cc(NC(=O)CCN4CCCC4)cc3c1)C(=O)N(CCCN1CCCC1)C2=O`, the Kb worked out at 2 ×10⁷ /M in data set [2], 5 ×10⁵ /M in data set [3], 30 ×10⁵ /M in [1] and 5 ×10⁵ /M in data set [7]. Further, in [4], the inhibition entry was “inactive”. Further, the results for the inhibition in data set [5] and in data set [12] were 50% and “Dose-dependent effect”, respectively. Also, the outcome in data set [6] was Active. Besides, the result in data set [8] was inactive. The “growth inhibition (GI)” value in data set [9] and in [13] was “Dose-dependent effect” throughout. The results for the pIC50 in [9] and in data set [13] were 5.82 and 5.28, respectively. For the same molecule, the Tm in data set [10] came to 60 °C. The Activity entry in data set [11] is reported as “Non-toxic”.

Regarding `O=C(CCN1CCCC1)Nc1cc2c3c(cc(NC(=O)CCN4CCCC4)cc3c1)C(=O)N(CCCN1CCN(C(=O)CCN3CCCC3)CC1)C2=O`, the Kb in data set [1] stood at 9 ×10⁵ /M.

Take `O=C(CCN1CCCC1)Nc1cc2c3c(cc(NC(=O)CCN4CCCC4)cc3c1)C(=O)N(CCCN1CCCCC1)C2=O`: the results for the Kb in data set [2], in data set [3] and in [1] were 5 ×10⁷ /M, 6 ×10⁵ /M and 24 ×10⁵ /M, respectively. In addition, the inhibition is 26% in data set [5] and “Dose-dependent effect” in data set [12]. Also, in data set [6], the outcome was Active. In addition, the pIC50 in data set [14] was 4.36; in [9], 5.10; in [13] it was 5.00. Besides, the result in [8] was inactive. The “growth inhibition (GI)” value in [9] and in data set [13] was “Dose-dependent effect” each time. Besides, the Tm in data set [10] stood at 60 °C. In [15], the inhibition entry was “Active”.

As for `O=C(CCN1CCCC1)Nc1cc2c3c(cc(NC(=O)CCN4CCCC4)cc3c1)C(=O)N(CCN1CCN(C(=O)CCN3CCCC3)CC1)C2=O`, the Kb in [1] came to 7 ×10⁵ /M.

On to `O=C(CCN1CCCC1)Nc1cc2c3c(cc(NC(=O)CCN4CCCC4)cc3c1)C(=O)N(CCCN1CCOCC1)C2=O`, for which the results for the Kb in data set [2] and in [1] were 4 ×10⁵ /M and 10 ×10⁵ /M, respectively. The result in [6] was Active. For the same molecule, the pIC50 is 5.34 in data set [14], 4.46 in data set [9] and 4.39 in data set [13]. Besides, the “growth inhibition (GI)” value in [9] and in [13] was “Dose-dependent effect” in each case. In addition, the Tm in [10] came to 60 °C. Further, the inhibition result in data set [16] and in [17] was “Active” throughout. For the same molecule, the inhibition result in data set [12] is “Dose-dependent effect”.

The inhibition is the relative decrease from the control value, in per cent. A word on the pIC50: it is the IC50 on a negative log10 scale, so that one unit is a factor of ten. A high value points to a small IC50.
